The assay can be described thus: Inhibition of alpha-glucosidase (unknown origin) using PNP glycoside as substrate preincubated for 30 mins followed by substrate addition after 60 mins by spectrophotometric analysis. Also on record: species or system Homo sapiens. The procedure, abridged: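 Enzyme activity run in 50 mM phosphate buffer, pH 6.8, containing 5% v/v DMSO. Inhibitors pre-incubated with enzyme 30 min at 37 °C, then PNP glycoside substrate added and reaction run 60 min at 37 °C. Absorbance read at 400 nm. Triplicate runs at five concentrations spanning the IC50 estimated in a first round; means adopted.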
In general, IC50 refers to the concentration needed to halve the response being measured. Low values mean greater potency in that assay, high ones weaker potency in that assay. `CC(C)(C)c1ccc(C(=O)Nn2c(-c3cc4ccccc4oc3=O)cs/c2=N\c2ccc(Cl)c(Cl)c2)cc1` registered an IC50 of 0.78 µM.
`COc1ccc(/N=c2\scc(-c3cc4ccccc4oc3=O)n2NC(=O)c2ccccc2)cc1` had an IC50 of 6.5 µM.
To `COc1ccc(/N=c2\scc(-c3cc4ccccc4oc3=O)n2NC(=O)c2ccc(C(C)(C)C)cc2)cc1` belongs 1.4 µM; to `COc1ccc(/N=c2\scc(-c3cc4ccccc4oc3=O)n2NC(=O)c2ccccc2O)cc1`, 1.1 µM; to `O=C(Nn1c(-c2cc3ccccc3oc2=O)cs/c1=N\c1cccc(Br)c1)c1ccccc1O`, 4.06 µM.
To `COc1ccc(C(=O)Nn2c(-c3cc4ccccc4oc3=O)cs/c2=N\c2ccc(Cl)c(Cl)c2)c(OC)c1` belongs 2.5 µM; to `COc1ccc(/N=c2\scc(-c3cc4ccccc4oc3=O)n2NC(=O)c2ccc(OC)cc2OC)cc1`, 7.4 µM; to `COc1ccc(/N=c2\scc(-c3cc4ccccc4oc3=O)n2NC(=O)c2ccccc2OC)cc1`, 16.2 µM.
To `O=C(Nn1c(-c2cc3ccccc3oc2=O)cs/c1=N\c1ccc(Cl)c(Cl)c1)c1ccccc1O` belongs 0.12 µM; to `COc1ccc(/N=c2\scc(-c3cc4ccccc4oc3=O)n2NC(=O)c2cc(OC)cc(OC)c2)cc1`, 8.1 µM; to `COc1cc(OC)cc(C(=O)Nn2c(-c3cc4ccccc4oc3=O)cs/c2=N\c2cccc(Br)c2)c1`, 9.19 µM.
Compound `COc1ccc(/N=c2\scc(-c3cc4ccccc4oc3=O)n2NC(=O)c2ccc(OC)cc2)cc1` gave an IC50 of 3.6 µM.
To `COc1ccc(/N=c2\scc(-c3cc4ccccc4oc3=O)n2NC(=O)c2ccc(Br)cc2)cc1` belongs 9.45 µM.
To `COc1ccc(/N=c2\scc(-c3cc4ccccc4oc3=O)n2NC(=O)c2ccc(C)cc2C)cc1` belongs 2.9 µM.

Source of the values: ChEMBL document CHEMBL3864128, “Syntheses of new 3-thiazolyl coumarin derivatives, in vitro α-glucosidase inhibitory activity, and molecular modeling studies” (Eur J Med Chem, 2016).
